Reference: ChEMBL document CHEMBL5136966, “Synthesis and biological evaluation of N 6 derivatives of 8-azapurine as novel antiplatelet agents” (RSC Med Chem, 2021)

How the values were obtained:
[1] = Antiplatelet activity against ADP-induced human platelet in platelet rich plasma assessed as inhibition of platelet aggregation at 10 uM preincubated for 2 mins followed by ADP stimulation and measured for 5 mins by aggregometry relative to control; format: functional; conditions: 7 min
How it was run: (§1)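 Human whole blood anticoagulated with 3.8% sodium citrate (1:9 v/v); PRP by centrifugation at 300 rpm for 20 min at room temperature, PPP at 900 rpm for 10 min. Compound in DMSO (final under 0.5%) added to PRP, 2 min at 37 °C, then ADP 10 μM. Aggregometer stirred at 900 rpm, 37 °C, calibrated with PRP and PPP, read 5 min (Born). Inhibition from maximal trace height versus DMSO vehicle.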

[2] = Antiplatelet activity against ADP-induced human platelet in platelet rich plasma assessed as inhibition of platelet aggregation at 3 uM preincubated for 2 mins followed by ADP stimulation and measured for 5 mins by aggregometry relative to control; format: functional; conditions: 7 min; how it was run: as §1
[3] = Antiplatelet activity against ADP-induced human platelet in platelet rich plasma assessed as inhibition of platelet aggregation preincubated for 2 mins followed by ADP stimulation and measured for 5 mins by aggregometry; format: functional, cell-based; how it was run: as §1
Platelet = experiment: Potency index, ratio of ticagrelor IC50 to test compound IC50 for antiplatelet activity against ADP-induced human platelet in platelet rich plasma assessed as inhibition of platelet aggregation; format: functional
Mus musculus [4] = experiment: Antiplatelet activity against ADP-induced platelet aggregation in mouse assessed as inhibition of platelet aggregation at 2.5 mg/kg, iv measured after 1 hr by turbidimetric method relative to control; format: functional
How it was run: (§2)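 Male mice of about 20 g received compound iv (2.5 mg/kg) or orally (5 mg/kg). After 1 h, blood was drawn from the abdominal aorta into 3.8% citrate. PRP was obtained at 1000 rpm for 7 min, adjusted with PPP to about 2 × 10^6 platelets/mL and incubated 10 min at 37 °C. ADP final 5 μM; turbidimetric aggregation read, PRP as zero and PPP as 100%.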

Mus musculus [5] = experiment: Antiplatelet activity against ADP-induced platelet aggregation in mouse assessed as inhibition of platelet aggregation at 5 mg/kg, po measured after 1 hr by turbidimetric method relative to control; format: functional; how it was run: as §2
[6] = Toxicity in mouse assessed as bleeding time at 5 mg/kg, po administered via gavage measured after 1 hr by bleeding tail test (reference value: 5.2 mins); format: organism-based; conditions: in vivo
[7] = Toxicity in mouse assessed as blood loss at 5 mg/kg, po administered via gavage measured after 1 hr by bleeding tail test (reference value: 34.92 uL); format: organism-based; conditions: in vivo
[8] = Toxicity in mouse assessed as death at 1500 mg/kg, po administered via gavage measured for 14 days; format: organism-based; conditions: in vivo, 336 h, time 14 day
How it was run: (§3)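 Single-dose oral gavage study run under GLP. Forty mice (20 male, 20 female) were randomly split into a treated group and a vehicle group of 20 each (10 male, 10 female). The vehicle group got aqueous sodium carboxymethyl cellulose.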

[9] = Toxicity in mouse assessed as change in body weight at 1500 mg/kg, po administered via gavage measured for 14 days; format: organism-based; conditions: in vivo, 336 h, time 14 day; how it was run: as §3
[10] = Stability of compound in PBS buffer incubated for 1 week at 37 degC; format: physicochemical; conditions: time 1 weeks, read-out: Stability
[11] = Stability of compound in fasted-state simulated gastric fluid incubated for 1 day; format: ADME; conditions: read-out: Stability
[12] = Stability of compound in fasted-state simulated intestinal fluid incubated for 1 day; format: ADME; conditions: read-out: Stability
[13] = Stability in mouse liver microsomes measured after 1 hr; format: ADME, Microsome; conditions: read-out: Stability
[14] = Stability in mouse liver microsomes measured after 2 hrs; format: ADME, Microsome; conditions: read-out: Stability
P2Y purinoceptor 12 = P2Y purinoceptor 12 (Homo sapiens, UniProt Q9H244); experiment: Inhibition of P2Y12 receptor in human platelet assessed as reduction in ADP-induced VASP phosphorylation by flow cytometry; format: functional, cell-based
P2Y purinoceptor 12, sequence (Q9H244 whole entry): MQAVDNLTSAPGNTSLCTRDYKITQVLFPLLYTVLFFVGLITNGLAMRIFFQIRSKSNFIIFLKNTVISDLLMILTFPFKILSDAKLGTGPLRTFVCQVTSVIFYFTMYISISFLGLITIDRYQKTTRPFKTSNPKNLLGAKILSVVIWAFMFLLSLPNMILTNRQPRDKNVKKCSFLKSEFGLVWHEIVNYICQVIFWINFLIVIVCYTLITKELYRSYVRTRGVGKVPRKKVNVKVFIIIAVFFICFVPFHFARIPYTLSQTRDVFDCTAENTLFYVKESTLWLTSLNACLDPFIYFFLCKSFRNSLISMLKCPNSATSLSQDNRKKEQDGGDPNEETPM

| Compound | inhibition at 10 µM [1] [%] | inhibition at 3 µM [2] [%] | IC50 [3] [nM] | other results |
| --- | --- | --- | --- | --- |
| CCCSc1nc(N/N=C/c2ccccc2)c2nnn([C@@H]3C[C@H](O)[C@@H](O)[C@H]3O)c2n1 | 100 | 81.6 | 450 | Ratio IC50 (Platelet): 2 |
| CCCSc1nc(N/N=C/c2ccc(F)c(F)c2)c2nnn([C@@H]3C[C@H](O)[C@@H](O)[C@H]3O)c2n1 | 96.5 | 62.7 |  |  |
| CCCSc1nc(N/N=C/c2ccccc2O)c2nnn([C@@H]3C[C@H](O)[C@@H](O)[C@H]3O)c2n1 | 92.1 | 83.6 | 670 |  |
| CCCSc1nc(N/N=C/c2cccc(O)c2)c2nnn([C@@H]3C[C@H](O)[C@@H](O)[C@H]3O)c2n1 | 100 | 93.4 | 200 | Ratio IC50 (Platelet): 4; inhibition in vivo at 2.5 mg/kg (Mus musculus [4]): 62.2%; inhibition in vivo at 5 mg/kg (Mus musculus [5]): 73.3%; Time [6]: 10.4 min; Activity [7]: 44.5 µL; Activity [8]: Non-Toxic; Activity [9]: Non-Toxic; remaining at 168 h [10]: 98.3%; remaining at 24 h [11]: 96.7%; remaining at 24 h [12]: 97.4%; remaining at 1 h [13]: 81.2%; remaining at 2 h [14]: 73.7%; IC50 (P2Y purinoceptor 12): 46 nM |
| CCCSc1nc(N/N=C/c2ccc(O)cc2)c2nnn([C@@H]3C[C@H](O)[C@@H](O)[C@H]3O)c2n1 | 100 | 86.3 | 780 |  |
| CCCSc1nc(N/N=C/c2ccc(O)cc2O)c2nnn([C@@H]3C[C@H](O)[C@@H](O)[C@H]3O)c2n1 | 98.3 | 63.4 |  |  |
| CCCSc1nc(N/N=C/c2ccccc2OC)c2nnn([C@@H]3C[C@H](O)[C@@H](O)[C@H]3O)c2n1 | 48.7 | 11.7 |  |  |
| CCCSc1nc(N/N=C/c2ccc(OC)cc2)c2nnn([C@@H]3C[C@H](O)[C@@H](O)[C@H]3O)c2n1 | 81.5 | 71.4 | 1300 |  |
| CCCSc1nc(N/N=C/c2ccc(OC)c(OC)c2)c2nnn([C@@H]3C[C@H](O)[C@@H](O)[C@H]3O)c2n1 | 78.3 | 33.4 |  |  |
| CCCSc1nc(N/N=C/c2ccccc2Cl)c2nnn([C@@H]3C[C@H](O)[C@@H](O)[C@H]3O)c2n1 | 83.2 | 51.6 |  |  |
| CCCSc1nc(N/N=C/c2ccc(Cl)cc2)c2nnn([C@@H]3C[C@H](O)[C@@H](O)[C@H]3O)c2n1 | 53.7 | 7 |  |  |
| CCCSc1nc(N/N=C/c2ccc(Cl)cc2Cl)c2nnn([C@@H]3C[C@H](O)[C@@H](O)[C@H]3O)c2n1 | 50.1 |  |  |  |
| CCCSc1nc(N/N=C/c2cccc([N+](=O)[O-])c2)c2nnn([C@@H]3C[C@H](O)[C@@H](O)[C@H]3O)c2n1 | 88.6 | 76.3 | 660 |  |
| CCCSc1nc(N/N=C/c2ccc([N+](=O)[O-])cc2)c2nnn([C@@H]3C[C@H](O)[C@@H](O)[C@H]3O)c2n1 | 62.7 | 5 |  |  |
| CCCSc1nc(N/N=C/c2ccccn2)c2nnn([C@@H]3C[C@H](O)[C@@H](O)[C@H]3O)c2n1 | 71.7 | 36.4 |  |  |
| CCCSc1nc(N/N=C/c2cccs2)c2nnn([C@@H]3C[C@H](O)[C@@H](O)[C@H]3O)c2n1 | 95.4 | 80.5 | 400 |  |
| CCCSc1nc(NC2CC2)c2nnn([C@@H]3C[C@H](OCCO)[C@@H](O)[C@H]3O)c2n1 | 14.8 |  |  |  |
| CCCNc1nc(SCCC)nc2c1nnn2[C@@H]1C[C@H](OCCO)[C@@H](O)[C@H]1O | 13.6 |  |  |  |
| CCCSc1nc(NC2CC2)c2nnn([C@@H]3C[C@H](O)[C@@H](O)[C@H]3O)c2n1 | 86.3 |  | 820 |  |
| CCCSc1nc(N/N=C/c2ccc(Cl)cc2)c2nnn([C@@H]3C[C@H](OCCO)[C@@H](O)[C@H]3O)c2n1 | 69.1 | 9.1 |  |  |

| Compound | inhibition at 10 µM [1] [%] | inhibition at 3 µM [2] [%] | IC50 [3] [nM] | other results |
| --- | --- | --- | --- | --- |
| CCCSc1nc(NCCc2cccc(F)c2)c2nnn([C@@H]3C[C@H](O)[C@@H](O)[C@H]3O)c2n1 | 68.3 |  |  |  |
| CCCSc1nc(NC2CCCCC2)c2nnn([C@@H]3C[C@H](OCCO)[C@@H](O)[C@H]3O)c2n1 | 5.3 |  |  |  |
| CCCSc1nc(NCC)c2nnn([C@@H]3C[C@H](OCCO)[C@@H](O)[C@H]3O)c2n1 | 21.4 |  | 4890 |  |
| CCCSc1nc(NCCc2ccc(O)cc2)c2nnn([C@@H]3C[C@H](O)[C@@H](O)[C@H]3O)c2n1 | 76.8 |  |  |  |
| CCCSc1nc(NC2CCCC2)c2nnn([C@@H]3C[C@H](OCCO)[C@@H](O)[C@H]3O)c2n1 | 8.1 |  |  |  |
| CCCNc1nc(SCCC)nc2c1nnn2[C@@H]1C[C@H](O)[C@@H](O)[C@H]1O | 68.6 |  |  |  |
| CCCSc1nc(NCC(C)C)c2nnn([C@@H]3C[C@H](OCCO)[C@@H](O)[C@H]3O)c2n1 | 7.8 |  |  |  |
| CCCCNc1nc(SCCC)nc2c1nnn2[C@@H]1C[C@H](OCCO)[C@@H](O)[C@H]1O | 40.8 |  | 3160 |  |
| CCCSc1nc(NCCCO)c2nnn([C@@H]3C[C@H](OCCO)[C@@H](O)[C@H]3O)c2n1 | 13.9 |  |  |  |
| CCCSc1nc(N/N=C/c2cccc([N+](=O)[O-])c2)c2nnn([C@@H]3C[C@H](OCCO)[C@@H](O)[C@H]3O)c2n1 | 95.5 | 77.3 |  |  |
| CCCSc1nc(NCCO)c2nnn([C@@H]3C[C@H](OCCO)[C@@H](O)[C@H]3O)c2n1 | 15.2 |  |  |  |
| CCCSc1nc(N/N=C/c2ccc([N+](=O)[O-])cc2)c2nnn([C@@H]3C[C@H](OCCO)[C@@H](O)[C@H]3O)c2n1 | 90.9 | 70.9 |  |  |
| CCCSc1nc(N/N=C/c2cccc(O)c2)c2nnn([C@@H]3C[C@H](OCCO)[C@@H](O)[C@H]3O)c2n1 | 100 | 85.4 | 580 |  |
| CCCSc1nc(N/N=C/c2ccc(F)c(F)c2)c2nnn([C@@H]3C[C@H](OCCO)[C@@H](O)[C@H]3O)c2n1 | 85.4 | 46.3 |  |  |
| CCCSc1nc(NCCO)c2nnn([C@@H]3C[C@H](O)[C@@H](O)[C@H]3O)c2n1 | 69.4 |  |  |  |
| CCCSc1nc(NCCc2ccccc2)c2nnn([C@@H]3C[C@H](O)[C@@H](O)[C@H]3O)c2n1 | 33.4 |  |  |  |
| CCCSc1nc(NCCCc2ccccc2)c2nnn([C@@H]3C[C@H](O)[C@@H](O)[C@H]3O)c2n1 | 29.3 |  |  |  |
| CCCSc1nc(NCCCO)c2nnn([C@@H]3C[C@H](O)[C@@H](O)[C@H]3O)c2n1 | 70.3 |  | 1780 |  |
| CCCCNc1nc(SCCC)nc2c1nnn2[C@@H]1C[C@H](O)[C@@H](O)[C@H]1O | 85.4 |  |  |  |
| CCCSc1nc(N[C@@H]2C[C@H]2c2ccc(F)c(F)c2)c2nnn([C@@H]3C[C@H](OCCO)[C@@H](O)[C@H]3O)c2n1 [TICAGRELOR] | 92.7 | 78.6 | 740 | inhibition in vivo at 2.5 mg/kg (Mus musculus [4]): 52.2%; inhibition in vivo at 5 mg/kg (Mus musculus [5]): 69.4%; Time [6]: > 20 min; Activity [7]: 73.25 µL; IC50 (P2Y purinoceptor 12): 39 nM |
